Measurements as given in ChEMBL document CHEMBL1152488, “Synthesis and evaluation of pyrido[1,2-a]pyrimidines as inhibitors of nitric oxide synthases” (Eur J Med Chem, 2009).

Target: Nitric oxide synthase, inducible (Homo sapiens) (UniProt P35228)
Experiment: Inhibition of human iNOS expressed in insect Sf9 cells assessed as residual activity at 100 uM by Griess assay relative to control
How it was run: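 Human iNOS made in Sf9 cells, incubated at 37 °C for 20 min in 50 mM triethanolamine pH 7.5 with 1 mM Mg2+, FAD/FMN 5 µM each, 0.5 mM NADPH, 10 µM H4B, CaM and 1 mM L-arginine. Compound 100 µM final. NADPH cleared with lactate dehydrogenase/pyruvate before Griess reaction (543 nm). Residual activity relative to 1% DMSO control; mean of 5 experiments.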

Chain of Nitric oxide synthase, inducible (Homo sapiens) (P35228 whole entry): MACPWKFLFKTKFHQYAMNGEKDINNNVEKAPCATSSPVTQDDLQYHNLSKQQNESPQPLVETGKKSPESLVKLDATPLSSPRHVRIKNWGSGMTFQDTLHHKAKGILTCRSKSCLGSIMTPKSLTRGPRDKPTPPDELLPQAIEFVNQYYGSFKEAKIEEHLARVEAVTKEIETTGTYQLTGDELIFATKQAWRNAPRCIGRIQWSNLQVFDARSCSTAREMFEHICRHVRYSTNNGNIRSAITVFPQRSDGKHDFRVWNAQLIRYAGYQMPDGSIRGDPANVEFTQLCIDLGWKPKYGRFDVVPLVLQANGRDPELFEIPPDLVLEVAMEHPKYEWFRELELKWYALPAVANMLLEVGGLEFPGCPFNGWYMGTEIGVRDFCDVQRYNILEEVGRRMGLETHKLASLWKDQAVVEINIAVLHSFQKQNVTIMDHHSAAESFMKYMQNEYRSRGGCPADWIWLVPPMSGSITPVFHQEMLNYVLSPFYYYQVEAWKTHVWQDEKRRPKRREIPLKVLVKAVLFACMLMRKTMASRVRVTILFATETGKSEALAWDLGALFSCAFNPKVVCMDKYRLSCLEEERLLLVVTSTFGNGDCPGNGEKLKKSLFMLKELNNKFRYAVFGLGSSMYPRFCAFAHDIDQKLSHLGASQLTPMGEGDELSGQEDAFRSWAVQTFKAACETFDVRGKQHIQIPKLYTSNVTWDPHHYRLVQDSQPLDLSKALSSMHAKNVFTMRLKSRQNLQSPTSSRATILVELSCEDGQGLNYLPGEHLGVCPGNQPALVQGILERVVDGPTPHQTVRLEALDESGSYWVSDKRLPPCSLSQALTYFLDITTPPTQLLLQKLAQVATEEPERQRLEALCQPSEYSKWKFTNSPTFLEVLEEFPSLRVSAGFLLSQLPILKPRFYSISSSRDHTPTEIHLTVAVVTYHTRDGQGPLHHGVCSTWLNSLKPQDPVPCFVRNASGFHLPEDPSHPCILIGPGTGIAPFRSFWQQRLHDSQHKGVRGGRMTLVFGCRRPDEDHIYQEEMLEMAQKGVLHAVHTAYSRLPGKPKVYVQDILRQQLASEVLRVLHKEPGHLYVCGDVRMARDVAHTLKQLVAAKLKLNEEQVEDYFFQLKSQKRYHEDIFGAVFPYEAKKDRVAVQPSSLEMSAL

Compared with `O=C(c1ccc(Br)cc1)C1CN=C2C=CC=CN2C1` (stereo unspecified), `CC1=CC2=NCC(C(=O)c3ccc(Br)cc3)CN2C=C1` (stereo unspecified) is lower in Activity: 110% for the first, 69% for the second.

Compared with `CC1=CC2=NCC(C(=O)c3ccc(OCc4ccc(C#N)cc4)cc3)CN2C=C1.[O-][Cl+3]([O-])([O-])O` (stereo unspecified), `CC1=CC2=NCC(C(=O)c3ccc(OCc4ccc(Cl)cc4)cc3)CN2C=C1.[O-][Cl+3]([O-])([O-])O` (stereo unspecified) is lower in Activity: 105% for the first, 94% for the second.

Going from `CC1=CC2=NCC(C(=O)c3ccc4cc(C)ccc4c3)CN2C=C1.[O-][Cl+3]([O-])([O-])O` (stereo unspecified) to `CC1=CC2=NCC(C(=O)c3ccc4ccccc4c3)CN2C=C1` (stereo unspecified), the Activity falls from 103% to 47%.

Going from `CC1=CC=CC2=NCC(C(=O)c3ccc(Br)cc3)CN12` (stereo unspecified) to `CC1=CC2=NCC(C(=O)c3ccc(-c4ccc(Br)cc4)cc3)CN2C(C)=C1` (stereo unspecified), the Activity falls from 93% to 89%.

Going from `N=C(NCCC[C@H](N)C(=O)O)N[N+](=O)[O-]` to `CC(=N)NCc1cccc(CN)c1`, the Activity falls from 48% to 5%.

First: O=C(c1ccc2ccccc2c1)C1CN=C2C=CC=CN2C1 (stereo unspecified)
Second: O=C(c1ccc(Cl)c(Cl)c1)C1CN=C2C=CC=CN2C1.[O-][Cl+3]([O-])([O-])O (stereo unspecified)
The Activity of the first is lower: 93% for the first, 105% for the second.

Compared with `CC1=CC2=NCC(C(=O)c3ccc(-c4ccc(C#N)cc4)cc3)CN2C=C1.Cl` (stereo unspecified), `COc1ccc(C(=O)C2CN=C3C=C(C)C=CN3C2)cc1F.[O-][Cl+3]([O-])([O-])O` (stereo unspecified) is higher in Activity: 55% for the first, 102% for the second.

Target: T1, Nitric oxide synthase 3 (Bos taurus) (UniProt P29473)
T1 sequence (whole entry): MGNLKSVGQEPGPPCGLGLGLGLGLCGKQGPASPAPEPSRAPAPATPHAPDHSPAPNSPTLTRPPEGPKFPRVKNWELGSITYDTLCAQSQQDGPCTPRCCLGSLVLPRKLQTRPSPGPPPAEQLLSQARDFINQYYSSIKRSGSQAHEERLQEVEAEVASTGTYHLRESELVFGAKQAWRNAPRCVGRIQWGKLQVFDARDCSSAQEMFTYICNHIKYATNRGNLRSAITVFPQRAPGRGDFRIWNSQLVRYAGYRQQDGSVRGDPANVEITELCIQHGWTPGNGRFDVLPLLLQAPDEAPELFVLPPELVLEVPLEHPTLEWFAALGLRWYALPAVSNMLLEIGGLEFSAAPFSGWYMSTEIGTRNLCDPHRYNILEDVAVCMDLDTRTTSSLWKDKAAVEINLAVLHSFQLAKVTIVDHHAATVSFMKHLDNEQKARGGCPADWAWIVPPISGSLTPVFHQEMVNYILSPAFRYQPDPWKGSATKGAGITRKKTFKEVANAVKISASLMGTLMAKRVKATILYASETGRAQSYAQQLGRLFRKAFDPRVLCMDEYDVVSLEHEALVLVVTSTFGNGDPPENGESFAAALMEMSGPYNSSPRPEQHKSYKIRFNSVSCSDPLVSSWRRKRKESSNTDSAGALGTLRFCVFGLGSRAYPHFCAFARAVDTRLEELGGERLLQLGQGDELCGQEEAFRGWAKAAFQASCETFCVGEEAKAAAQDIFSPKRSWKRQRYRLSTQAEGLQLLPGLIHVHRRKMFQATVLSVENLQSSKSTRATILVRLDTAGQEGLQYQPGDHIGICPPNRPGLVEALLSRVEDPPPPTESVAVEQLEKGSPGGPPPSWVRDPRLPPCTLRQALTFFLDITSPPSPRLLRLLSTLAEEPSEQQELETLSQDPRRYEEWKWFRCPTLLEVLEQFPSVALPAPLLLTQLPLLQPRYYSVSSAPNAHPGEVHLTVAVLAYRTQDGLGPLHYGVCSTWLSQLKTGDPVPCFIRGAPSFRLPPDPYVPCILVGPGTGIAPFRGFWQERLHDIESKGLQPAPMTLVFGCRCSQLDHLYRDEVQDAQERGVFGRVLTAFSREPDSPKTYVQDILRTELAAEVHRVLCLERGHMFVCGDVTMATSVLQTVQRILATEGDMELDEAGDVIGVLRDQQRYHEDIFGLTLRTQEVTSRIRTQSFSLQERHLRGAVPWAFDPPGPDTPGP
Experiment: Inhibition of bovine recombinant eNOS expressed in Escherichia coli assessed as conversion of [gamma-14C]L-arginine to [14C]L-citrulline at 100 uM by radioactive assay relative to control
Design: scale not given: the % may be the effect or the level left
How it was run: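 Purified enzymes: rat nNOS from S. cerevisiae, murine iNOS and bovine eNOS from E. coli. Reaction 5 min at 37 °C in 50 mM Hepes pH 7.4 with DTT, 1 mM NADPH, H4B, FAD, FMN, [14C]L-arginine (2.5 µM L-arginine) and 100 µM compound in 1% DMSO. nNOS/eNOS also got 1 mM CaCl2 and CaM, which iNOS lacked. [14C]citrulline isolated on Dowex and counted by scintillation; % of DMSO control, n=3.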

Compared with `CC1=CC2=NCC(C(=O)c3ccc(OCc4ccc(C#N)cc4)cc3)CN2C=C1.[O-][Cl+3]([O-])([O-])O` (stereo unspecified), `CC1=CC2=NCC(C(=O)c3ccc(OCc4ccc(Cl)cc4)cc3)CN2C=C1.[O-][Cl+3]([O-])([O-])O` (stereo unspecified) is lower in Activity: 44% for the first, 2% for the second.

Going from `CC1=CC2=NCC(C(=O)c3ccc4cc(C)ccc4c3)CN2C=C1.[O-][Cl+3]([O-])([O-])O` (stereo unspecified) to `COc1ccc(C(=O)C2CN=C3C=C(C)C=CN3C2)cc1F.[O-][Cl+3]([O-])([O-])O` (stereo unspecified), the Activity rises from 48% to 59%.

Going from `N=C(NCCC[C@H](N)C(=O)O)N[N+](=O)[O-]` to `O=C(c1ccc(Cl)c(Cl)c1)C1CN=C2C=CC=CN2C1.[O-][Cl+3]([O-])([O-])O` (stereo unspecified), the Activity rises from 5% to 83%.

Compared with `CC1=CC2=NCC(C(=O)c3ccc(-c4ccc(C#N)cc4)cc3)CN2C=C1.Cl` (stereo unspecified), `CC1=CC2=NCC(C(=O)c3ccc(-c4ccc(Br)cc4)cc3)CN2C(C)=C1` (stereo unspecified) is higher in Activity: 18% for the first, 32% for the second.

Target: T2, Nitric oxide synthase 3 (Homo sapiens) (UniProt P29474)
T2 sequence (whole entry): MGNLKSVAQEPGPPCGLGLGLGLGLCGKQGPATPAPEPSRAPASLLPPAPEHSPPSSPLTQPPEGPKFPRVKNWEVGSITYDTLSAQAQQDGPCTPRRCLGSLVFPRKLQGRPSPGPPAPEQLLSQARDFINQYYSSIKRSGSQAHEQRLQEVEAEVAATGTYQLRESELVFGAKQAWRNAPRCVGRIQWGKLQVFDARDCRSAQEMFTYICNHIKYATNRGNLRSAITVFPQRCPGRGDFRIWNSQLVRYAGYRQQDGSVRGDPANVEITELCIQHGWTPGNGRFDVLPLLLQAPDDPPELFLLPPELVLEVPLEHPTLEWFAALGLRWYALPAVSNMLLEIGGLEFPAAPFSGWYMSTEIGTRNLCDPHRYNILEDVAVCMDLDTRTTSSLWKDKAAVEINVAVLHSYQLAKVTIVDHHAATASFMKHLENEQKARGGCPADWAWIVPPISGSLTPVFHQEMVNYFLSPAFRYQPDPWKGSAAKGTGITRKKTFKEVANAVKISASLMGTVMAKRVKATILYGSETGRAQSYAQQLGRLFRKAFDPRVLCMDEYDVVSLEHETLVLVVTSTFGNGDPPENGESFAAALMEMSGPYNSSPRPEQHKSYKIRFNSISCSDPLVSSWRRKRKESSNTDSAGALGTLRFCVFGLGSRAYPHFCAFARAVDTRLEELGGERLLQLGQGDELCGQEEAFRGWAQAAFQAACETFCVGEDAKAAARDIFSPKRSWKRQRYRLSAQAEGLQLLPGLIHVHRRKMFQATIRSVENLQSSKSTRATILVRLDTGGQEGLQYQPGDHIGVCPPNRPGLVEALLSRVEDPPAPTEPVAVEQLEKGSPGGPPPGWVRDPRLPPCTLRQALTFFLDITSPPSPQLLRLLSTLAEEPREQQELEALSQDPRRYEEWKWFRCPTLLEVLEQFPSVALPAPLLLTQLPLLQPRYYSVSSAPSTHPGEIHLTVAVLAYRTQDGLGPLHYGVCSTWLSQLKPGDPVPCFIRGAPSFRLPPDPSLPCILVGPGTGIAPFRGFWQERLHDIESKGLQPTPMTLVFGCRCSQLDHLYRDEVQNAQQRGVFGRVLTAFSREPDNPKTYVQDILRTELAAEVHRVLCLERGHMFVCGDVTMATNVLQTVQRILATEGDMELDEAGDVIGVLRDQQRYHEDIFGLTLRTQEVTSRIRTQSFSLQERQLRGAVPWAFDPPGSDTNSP
Experiment: Inhibition of human eNOS assessed as residual activity at 100 uM by Griess assay relative to control
How it was run: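 Human eNOS expressed in Pichia pastoris. Incubated 20 min at 37 °C in triethanolamine pH 7.5 with 0.5 mM Ca2+, CaM, H4B 10 µM, FAD/FMN 5 µM, NADPH 0.5 mM, L-arginine 1 mM and compound at 100 µM final. Nitrite read by Griess (543 nm) after LDH/pyruvate NADPH removal; % of 1% DMSO control from 5 experiments.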

Going from `O=C(c1ccc(Br)cc1)C1CN=C2C=CC=CN2C1` (stereo unspecified) to `CC1=CC2=NCC(C(=O)c3ccc(Br)cc3)CN2C=C1` (stereo unspecified), the Activity falls from 85% to 73%.

Compared with `CC1=CC2=NCC(C(=O)c3ccc(OCc4ccc(C#N)cc4)cc3)CN2C=C1.[O-][Cl+3]([O-])([O-])O` (stereo unspecified), `CC1=CC2=NCC(C(=O)c3ccc(OCc4ccc(Cl)cc4)cc3)CN2C=C1.[O-][Cl+3]([O-])([O-])O` (stereo unspecified) is lower in Activity: 78% for the first, 8% for the second.

Compared with `CC1=CC2=NCC(C(=O)c3ccc4cc(C)ccc4c3)CN2C=C1.[O-][Cl+3]([O-])([O-])O` (stereo unspecified), `CC1=CC2=NCC(C(=O)c3ccc4ccccc4c3)CN2C=C1` (stereo unspecified) is higher in Activity: 11% for the first, 60% for the second.

Going from `CC1=CC=CC2=NCC(C(=O)c3ccc(Br)cc3)CN12` (stereo unspecified) to `CC1=CC2=NCC(C(=O)c3ccc(-c4ccc(Br)cc4)cc3)CN2C(C)=C1` (stereo unspecified), the Activity falls from 86% to 15%.

Going from `N=C(NCCC[C@H](N)C(=O)O)N[N+](=O)[O-]` to `CC(=N)NCc1cccc(CN)c1`, the Activity rises from 25% to 105%.

Going from `O=C(c1ccc2ccccc2c1)C1CN=C2C=CC=CN2C1` (stereo unspecified) to `O=C(c1ccc(Cl)c(Cl)c1)C1CN=C2C=CC=CN2C1.[O-][Cl+3]([O-])([O-])O` (stereo unspecified), the Activity rises from 60% to 89%.

Compared with `CC1=CC2=NCC(C(=O)c3ccc(-c4ccc(C#N)cc4)cc3)CN2C=C1.Cl` (stereo unspecified), `COc1ccc(C(=O)C2CN=C3C=C(C)C=CN3C2)cc1F.[O-][Cl+3]([O-])([O-])O` (stereo unspecified) is higher in Activity: 55% for the first, 84% for the second.
